# Experimental data reported in ChEMBL document CHEMBL5244268, “Preventing Candida albicans biofilm formation using aromatic-rich piperazines” (Bioorg Med Chem, 2020).
# Activity calls are given as the source filed them. No cut-off for these calls is given here.
# Assays:
# Candida albicans [1] = test: Antibiofilm activity against Candida albicans ATCC 28366 assessed as inhibition of biofilm formation at 0.5 to 32 ug/ml incubated for 24 to 48 hrs by crystal violet staining based absorbance spectrometry analysis; type: functional, organism-based; details: dose 0.5-32 µg/ml, time 24-48 hrs
# In short: (§1)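 Overnight cultures (37 °C, aerobic, Sabouraud pH 7.0) adjusted to OD660 0.2, mixed 1:1 with two-fold serial dilutions in medium and incubated at 37 °C. Biofilm stained with crystal violet, dye released in 75% ethanol, A550 read. Growth relative to compound-free wells (100%) after blank subtraction. At least two independent experiments in triplicate, t test.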
# Candida albicans [2] = test: Antibiofilm activity against Candida albicans ATCC 28366 assessed as disruption of preformed biofilm incubated for 12 hrs by crystal violet staining based absorbance spectrometry analysis; type: functional, organism-based
# In short: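 Mature biofilms grown 36 to 48 h in Sabouraud pH 7.0 without compound; medium and free cells removed, rinsed with 50 mM PBS pH 7.0, then two-fold serial dilutions in PBS added for 12 h at 37 °C. Residual biofilm stained with crystal violet, dye released in 75% ethanol, A550 read. PBS-treated biofilms as controls.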
# Candida albicans [3] = test: Antifungal activity against Candida albicans ATCC 28366 assessed as reduction in fungal growth at up to 64 ug/ml incubated for 24 hrs by plate count determination; type: functional, organism-based; details: dose <= 64.0 µg/ml
# Candida albicans [4] = test: Antifungal activity against Candida albicans ATCC 28366 assessed as inhibition of fungal growth incubated for 24 hrs by plate count determination; type: functional
# In short: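 Biofilm-assay setup (Sabouraud pH 7.0, inoculum OD660 0.2, serial two-fold dilutions, 37 °C). […] Highest value kept when replicates differ. At least two independent experiments in triplicate.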
# Candida albicans [5] = test: Antibiofilm activity against Candida albicans ATCC 28366 assessed as inhibition of biofilm formation at 2 ug/ml incubated for 24 to 48 hrs by crystal violet staining based absorbance spectrometry analysis; type: functional, organism-based; details: dose 2.0 µg/ml, time 24-48 hrs; in short: as §1
# Candida albicans [6] = test: Fungicidal activity against Candida albicans ATCC 28366 assessed as prevention of colony formation incubated for 24 hrs; type: functional
# Candida albicans [7] = test: Antibiofilm activity against Candida albicans ATCC 28366 at up to 96 ug/ml incubated for 24 to 48 hrs by crystal violet staining based absorbance spectrometry analysis; type: functional, organism-based; details: dose <= 96.0 µg/ml, time 24-48 hrs; in short: as §1
# Candida albicans [8] = test: Antifungal activity against Candida albicans ATCC 28366 assessed as reduction in fungal growth incubated for 24 hrs by plate count determination; type: functional, organism-based
# Candida albicans [9] = test: Antibiofilm activity against Candida albicans ATCC 28366 incubated for 24 to 48 hrs by crystal violet staining based absorbance spectrometry analysis; type: functional, organism-based; details: time 24-48 hrs; in short: as §1
# Candida albicans [10] = test: Antibiofilm activity against Candida albicans ATCC 28366 assessed as inhibition of morphogenesis at 8 ug/ml incubated for 4 hrs in spider medium by microscopic analysis; type: functional, organism-based; details: dose 8.0 µg/ml
# In short: (§2)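 Yeast-form cells grown overnight in YPD at 30 °C. 50 µL inoculated into 5 mL hypha-inducing medium (e.g., Spider: 1% nutrient broth, 1% mannitol, 0.2% K2HPO4, pH 7.2) containing two-fold dilutions, then 4 h at 37 °C. At least 100 cells per replicate counted as hypha (pseudohyphae and intermediates included) or yeast. Compound-free control for maximal conversion. At least two independent experiments in triplicate.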
# Candida albicans [11] = test: Antibiofilm activity against Candida albicans LAM-1 assessed as inhibition of morphogenesis at 8 ug/ml incubated for 4 hrs in spider medium by microscopic analysis; type: functional, organism-based; details: dose 8.0 µg/ml; in short: as §2
# Candida albicans [12] = test: Antibiofilm activity against Candida albicans LAM-1 assessed as reduction in fungal growth at 8 ug/ml incubated for 4 hrs in spider medium by plate count determination; type: functional, organism-based; details: dose 8.0 µg/ml
# In short: (§3)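 After the 4 h, 37 °C morphogenesis incubation in Spider medium (YPD overnight inoculum, 50 µL into 5 mL), OD660 measured to follow fungal growth; C. albicans viability confirmed by plate count.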
# Candida albicans [13] = test: Antibiofilm activity against Candida albicans ATCC 28366 assessed as inhibition of N-acetylglucosamine induced morphological switching at 8 ug/ml incubated for 4 hrs by microscopic analysis; type: functional, organism-based; details: dose 8.0 µg/ml; in short: as §2
# Candida albicans [14] = test: Antibiofilm activity against Candida albicans ATCC 28366 assessed as inhibition of nitrogen deprivation induced morphological switching at 8 ug/ml incubated for 4 hrs in SLAD media by microscopic analysis; type: functional, organism-based; details: dose 8.0 µg/ml; in short: as §2
# Candida albicans [15] = test: Antibiofilm activity against Candida albicans ATCC 28366 assessed as inhibition of filamentation at 8 ug/ml incubated for 4 hrs in Lee's medium by microscopic analysis; type: functional, organism-based; details: dose 8.0 µg/ml; in short: as §2
# Candida albicans [16] = test: Antibiofilm activity against Candida albicans ATCC 28366 assessed as reduction in fungal growth at 8 ug/ml incubated for 4 hrs in spider medium by plate count determination; type: functional, organism-based; details: dose 8.0 µg/ml; in short: as §3
# Candida albicans [17] = test: Antibiofilm activity against Candida albicans ATCC 28366 assessed as inhibition of morphological switching at 8 ug/ml incubated for 4 hrs in YPD medium with fetal bovine serum by microscopic analysis; type: functional, organism-based; details: dose 8.0 µg/ml; in short: as §2
Compound,Activity (Candida albicans [2]),MIC (Candida albicans [4]),Activity (Candida albicans [7]),Activity (Candida albicans [8]),Activity (Candida albicans [9]),other results
c1ccc(COc2ccc(C[C@@H]3CN[C@@H](Cc4ccccc4)CN3)cc2)cc1,inactive,> 128 µg/mL,,,,inhibition (Candida albicans [1]): Active; Activity (Candida albicans [3]): inactive
c1ccc(COc2ccc(C[C@@H]3CN[C@H](Cc4ccc(OCc5ccccc5)cc4)CN3)cc2)cc1,inactive,24 µg/mL,,,,inhibition (Candida albicans [5]): Active; MFC (Candida albicans [6]): 24 µg/mL
c1ccc(COc2ccc(C[C@H]3CN[C@@H](Cc4ccc(OCc5ccccc5)cc4)CN3)cc2)cc1,inactive,24 µg/mL,,,,inhibition (Candida albicans [5]): Active; MFC (Candida albicans [6]): 24 µg/mL
c1ccc(C[C@H]2CN[C@H](Cc3ccccc3)CN2)cc1,inactive,,inactive,,,
Oc1ccc(C[C@H]2CN[C@@H](Cc3ccc(O)cc3)CN2)cc1,inactive,,,inactive,inactive,
CN1C[C@H](Cc2ccc(OCc3ccccc3)cc2)N(C)C[C@@H]1Cc1ccccc1,,,,inactive,inactive,inhibition (Candida albicans [10]): inactive; inhibition (Candida albicans [11]): inactive; Activity (Candida albicans [12]): inactive; inhibition (Candida albicans [13]): inactive; inhibition (Candida albicans [14]): inactive; inhibition (Candida albicans [15]): inactive; Activity (Candida albicans [16]): inactive; inhibition (Candida albicans [17]): inactive
Oc1ccc(C[C@@H]2CN[C@H](Cc3ccccc3)CN2)cc1,inactive,,,inactive,inactive,
CN1C[C@H](Cc2ccccc2)N(C)C[C@@H]1Cc1ccccc1,,,inactive,,,
Oc1ccc(C[C@H]2CN[C@@H](Cc3ccccc3)CN2)cc1,inactive,,,inactive,inactive,
CN1C[C@@H](Cc2ccccc2)N(C)C[C@H]1Cc1ccccc1,,,inactive,,,
